# Laboratory results as given in ChEMBL document CHEMBL2021862, “5-imino-1,2,4-thiadiazoles: first small molecules as substrate competitive inhibitors of glycogen synthase kinase 3” (J Med Chem, 2012).
# The source made the active and inactive calls. The rule behind the calls is not given here.
# Target: Glycogen synthase kinase-3 beta (Homo sapiens, UniProt P49841)
# Assay: Competitive inhibition of human recombinant GSK3beta at 12.5 to 100 uM after 30 mins by Michaelis-Menten equation in presence of 1 uM ATP
# Procedure, shortened: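 Lineweaver–Burk kinetics on human recombinant GSK-3β. GS-2 substrate was varied from 12.5 to 100 μM against inhibitor at 0.5–2.5 μM, with ATP held at 1 μM. Luminescent kinase read-out. Each point is the mean of two experiments, each run in duplicate.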
# Sequence of Glycogen synthase kinase-3 beta (P49841 whole entry, looked up): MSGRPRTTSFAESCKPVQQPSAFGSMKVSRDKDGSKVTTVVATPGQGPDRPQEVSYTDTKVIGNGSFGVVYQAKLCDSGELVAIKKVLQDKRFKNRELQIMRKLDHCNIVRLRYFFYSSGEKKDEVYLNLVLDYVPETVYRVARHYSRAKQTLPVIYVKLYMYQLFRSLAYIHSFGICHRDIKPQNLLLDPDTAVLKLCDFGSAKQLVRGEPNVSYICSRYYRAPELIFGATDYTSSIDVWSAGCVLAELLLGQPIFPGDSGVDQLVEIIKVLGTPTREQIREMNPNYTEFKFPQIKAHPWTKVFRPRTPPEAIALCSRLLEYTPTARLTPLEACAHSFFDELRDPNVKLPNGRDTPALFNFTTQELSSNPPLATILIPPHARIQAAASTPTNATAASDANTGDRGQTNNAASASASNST
substance,measurement,value
H-YRRAAVPPSPSLSRHSSPHQAEDEEE-OH,inhibition,Active
